In PMC6489120 (Journal of medicinal chemistry, 2018):
Converted amounts (≈) assume the structure as drawn.

Experiments:
BRD4 BD1 = BRD4 BD1 (Homo sapiens, UniProt O60885); assay: fluorescence polarization binding assay, BRD4 BD1; conditions: relative to compound 24
Procedure, shortened: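 Binding measured by fluorescence polarization against recombinant human BRD4 BD1 (residues 44−168), using the group's previously established FP assay.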

EP300 = biological target: T1, EP300 (Homo sapiens, UniProt Q09472); assay: DiscoverX BROMOscan; format: binding; conditions: BROMOscan Kd
T1 sequence (Q09472 1040-1161 limits assumed): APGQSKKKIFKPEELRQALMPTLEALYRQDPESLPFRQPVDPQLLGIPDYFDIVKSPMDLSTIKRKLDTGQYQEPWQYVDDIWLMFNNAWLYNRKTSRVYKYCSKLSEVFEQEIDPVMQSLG

CECR2 = CECR2 (Homo sapiens, UniProt Q9BXF3); assay: DiscoverX BROMOscan; format: binding; conditions: BROMOscan Kd
Chain of CECR2 (Q9BXF3 424-538 limits assumed): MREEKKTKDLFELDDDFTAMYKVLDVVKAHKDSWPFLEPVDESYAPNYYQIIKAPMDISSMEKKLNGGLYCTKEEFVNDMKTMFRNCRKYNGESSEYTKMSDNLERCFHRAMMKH

[1] = full pharmacokinetics in mice; format: in vivo; conditions: Balb/c, mouse, plasma, po, 25 mg/kg
Procedure, shortened: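 Balb/c mice dosed orally at 25 mg/kg (iv arm 5.0 mg/kg), test compound in 20% (v/v) PCP and 70% (v/v) PBS. Blood taken 0, 5, 15, 30 min and 1, 2, 4, 6, 8, 24 h post-dose and centrifuged; plasma held at −80 °C. Plasma levels by LC−MS/MS (C18, formic acid/CH3CN gradient, positive-ion MRM); parameters by noncompartmental analysis.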

aqueous solubility = format: physicochemical; conditions: aqueous solution
[2] = test system: 23 other non-BET family bromodomain containing proteins; assay: DiscoverX BROMOscan, other non-BET bromodomains summary; format: binding; conditions: at concentrations of 3–4 µM
[3] = animal weight and signs of toxicity in efficacy studies; format: in vivo; conditions: all the three dose-schedules tested
other 371 kinases = assay: kinase panel by Reaction Biology; format: biochemical; conditions: at 3 µM
CREBBP = CREBBP (Homo sapiens, UniProt Q92793); assay: DiscoverX BROMOscan; format: binding; conditions: BROMOscan Kd
Chain of CREBBP (Q92793 1081-1197 limits assumed): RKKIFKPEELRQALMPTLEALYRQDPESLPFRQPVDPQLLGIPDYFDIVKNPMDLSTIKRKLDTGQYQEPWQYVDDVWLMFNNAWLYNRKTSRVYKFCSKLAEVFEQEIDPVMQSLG

times less potent than 24 in binding to BRD4 BD1 (BRD4 BD1) [times] | SMILES | selectivity for BET bromodomains over EP300 (EP300) [fold] | selectivity for BET bromodomains over CRCR2 (CECR2) [fold] | Cmax [1] [µM] | solubility (aqueous solubility; pH 3, aqueous buffer) [µM] | solubility (aqueous solubility; pH 11, aqueous buffer) [µM] | binding affinity to 23 other non-BET bromodomain containing proteins [2] | other signs of toxicity [3] | weight loss [3] | inhibition against other 371 kinases (other 371 kinases) | selectivity for BET bromodomains over CREBBP (CREBBP) [fold]
> 5 | COc1cc2c(cc1-c1c(C)noc1C)[nH]c1nc(C)nc(Nc3c(C)c(C4CC4)nn3C)c12 [Compound 37, N-(3-Cyclopropyl-1,4-dimethyl-1H-pyrazol-5-yl)-7-(3,5-dimethylisoxazol-4-yl)-6-methoxy-2-methyl-9H-pyrimido[4,5-b]indol-4-amine] | – | – | – | – | – | – | – | – | – | –
– | COc1cc2c(cc1-c1c(C)noc1C)[nH]c1nc(C)nc(Nc3cc(C4CC4)nn3C)c12 [Compound 28, N-(3-Cyclopropyl-1-methyl-1H-pyrazol-5-yl)-7-(3,5-dimethylisoxazol-4-yl)-6-methoxy-2-methyl-9H-pyrimido[4,5-b]indol-4-amine] | > 50 | > 50 | 6.4 | 19.5 ± 5.5 (≈ 8.65 µg/mL) | 14 ± 0.5 (≈ 6.21 µg/mL) | no appreciable binding affinity | does not cause other signs of toxicity | no more than 5% | no appreciable inhibition | > 20
